These results are taken from ChEMBL document CHEMBL3826877, “Fatty Acid Amide Hydrolase (FAAH), Acetylcholinesterase (AChE), and Butyrylcholinesterase (BuChE): Networked Targets for the Development of Carbamates as Potential Anti-Alzheimer's Disease Agents” (J Med Chem, 2016).

Data set [1] addresses T1, Fatty-acid amide hydrolase 1 (Rattus norvegicus, UniProt P97612).
T1 sequence (P97612 whole entry): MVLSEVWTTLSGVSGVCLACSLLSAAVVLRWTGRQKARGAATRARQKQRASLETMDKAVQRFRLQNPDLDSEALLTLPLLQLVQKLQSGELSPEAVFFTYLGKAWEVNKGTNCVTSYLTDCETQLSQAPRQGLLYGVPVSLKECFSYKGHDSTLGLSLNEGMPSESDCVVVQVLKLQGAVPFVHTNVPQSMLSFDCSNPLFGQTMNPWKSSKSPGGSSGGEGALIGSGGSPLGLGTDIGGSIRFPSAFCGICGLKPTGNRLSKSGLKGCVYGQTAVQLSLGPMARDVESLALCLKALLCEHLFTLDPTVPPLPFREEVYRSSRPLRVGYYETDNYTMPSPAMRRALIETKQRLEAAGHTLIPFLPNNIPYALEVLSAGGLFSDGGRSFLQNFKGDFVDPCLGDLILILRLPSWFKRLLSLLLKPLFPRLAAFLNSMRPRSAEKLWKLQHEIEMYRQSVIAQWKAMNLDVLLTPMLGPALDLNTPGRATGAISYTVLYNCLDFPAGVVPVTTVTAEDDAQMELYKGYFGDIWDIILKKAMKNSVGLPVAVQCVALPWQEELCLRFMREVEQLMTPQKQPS
The data set can be described thus: Inhibition of FAAH in rat brain membrane using N-arachidonoyl-[14C]-ethanolamine as substrate preincubated for 20 mins followed by substrate addition measured after 30 mins by scintillation counting method. Format: cell membranes. In short, it runs like this:
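Compound preincubated 20 min at 37 °C with rat brain 10,000 x g membranes (70 µg/sample), then [14C]-AEA (diluted with AEA) added in 50 mM Tris-HCl pH 9.00-10.00, 37 °C, 30 min. [14C]-ethanolamine counted by scintillation after CHCl3/MeOH 1:1 extraction.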

The target of data set [2] is T2, Acetylcholinesterase (Homo sapiens, UniProt P22303). The data set can be described thus: Inhibition of recombinant human AChE expressed in HEK293 cells using acetylthiocholine iodide as substrate preincubated for 120 mins followed by substrate addition by Ellman's method. In short, it runs like this:
(§1)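 Ellman assay at 37 °C in 0.1 M phosphate pH 8.0 with 340 µM DTNB, 0.02 U/mL enzyme and 550 µM thiocholine substrate. Enzyme and inhibitor preincubated before substrate: AChE 120 min (one compound 60 min), BuChE 15 or 20 min depending on N-substituent. Non-enzymatic blanks run. […] IC50 by linear regression of % inhibition vs log concentration. Mean of 2-3 independent runs in duplicate.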
On the technique in general: Ellman's reagent forms a yellow product with free thiols.

Data set [3] addresses T3, Cholinesterase (Homo sapiens, UniProt P06276). The data set can be described thus: Inhibition of human serum BuChE assessed as enzyme carbamoylation using butyrylthiocholine iodide as substrate preincubated with enzyme followed by substrate addition by Ellman's method. Particulars: TDE = time-dependent effect.
For data set [4], the target named is T1, Fatty-acid amide hydrolase 1. The data set can be described thus: Inhibition of FAAH in rat brain membrane using N-arachidonoyl-[14C]-ethanolamine as substrate incubated for 30 mins by scintillation counting method. Format: cell membranes. In short, it runs like this: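 Rat brain 10,000 x g membrane fraction (70 µg/sample) co-incubated with compound and [14C]-AEA diluted with unlabelled AEA in 50 mM Tris-HCl, pH 9.00-10.00, 37 °C, 30 min. Released [14C]-ethanolamine measured by scintillation of the aqueous phase after CHCl3/MeOH 1:1 extraction.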

For data set [5], the target named is T2, Acetylcholinesterase. The data set can be described thus: Inhibition of recombinant human AChE expressed in HEK293 cells assessed as enzyme carbamoylation using acetylthiocholine iodide as substrate preincubated with enzyme followed by substrate addition by Ellman's method. The settings on record: TDE = time-dependent effect.
The target of data set [6] is T3, Cholinesterase. The data set can be described thus: Inhibition of human serum BuChE using butyrylthiocholine iodide as substrate preincubated for 15 mins followed by substrate addition by Ellman's method. A digest of the protocol: as §1
Data set [7] addresses T3, Cholinesterase. The data set can be described thus: Inhibition of human serum BuChE using butyrylthiocholine iodide as substrate preincubated for 20 mins followed by substrate addition by Ellman's method. In short, it runs like this: as §1
A further data set has as its system SH-SY5Y. The data set can be described thus: Cytotoxicity against human SH-SY5Y assessed as reduction in cell viability at 1 to 50 uM after 24 hrs by MTT assay. The class given is cell-based. A digest of the protocol:
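SH-SY5Y neuroblastoma cells grown in DMEM with 2 mM L-glutamine, penicillin/streptomycin and 10% FBS. Cells seeded and cultured overnight at 37°C, 5% CO2. Compounds in DMSO (final under 0.1%) added for 24 h. MTT 0.5 mg/mL added for 3 h, formazan taken up in isopropanol, absorbance read at 620 nm. Viability given relative to vehicle. Three independent experiments in quadruplicate.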
In general terms: Tetrazolium dyes change colour on reduction, which living cells bring about.

For data set [8], the system named is Homo sapiens. The data set can be described thus: Binding affinity to AChE in human assessed as enzyme reactivation half life at 1.5 mg/kg, iv dosed over 60 mins infusion. The class given is functional, organism-based.
The subject of data set [9] is Homo sapiens. The data set can be described thus: Binding affinity to AChE in human assessed as enzyme reactivation half life at 8 to 40 mg/kg, po. Format: functional, organism-based.

T2 sequence (P22303 whole entry): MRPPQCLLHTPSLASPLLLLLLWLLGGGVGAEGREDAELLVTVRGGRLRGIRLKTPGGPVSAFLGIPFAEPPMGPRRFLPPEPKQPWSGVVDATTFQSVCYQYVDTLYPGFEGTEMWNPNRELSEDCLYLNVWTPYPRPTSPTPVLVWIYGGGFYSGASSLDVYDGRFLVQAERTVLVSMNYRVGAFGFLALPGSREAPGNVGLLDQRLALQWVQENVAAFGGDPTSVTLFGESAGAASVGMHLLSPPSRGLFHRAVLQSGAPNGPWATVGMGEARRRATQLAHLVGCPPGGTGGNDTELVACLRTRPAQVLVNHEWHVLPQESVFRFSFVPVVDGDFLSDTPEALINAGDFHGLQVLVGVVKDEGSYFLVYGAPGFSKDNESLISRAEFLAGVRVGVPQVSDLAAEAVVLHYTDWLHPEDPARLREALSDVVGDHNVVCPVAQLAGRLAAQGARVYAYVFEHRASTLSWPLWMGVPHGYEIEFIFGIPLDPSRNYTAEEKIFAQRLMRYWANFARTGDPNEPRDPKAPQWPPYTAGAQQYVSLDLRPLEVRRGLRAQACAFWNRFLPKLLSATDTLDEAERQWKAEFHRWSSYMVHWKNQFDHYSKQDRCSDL
T3 sequence (P06276 whole entry): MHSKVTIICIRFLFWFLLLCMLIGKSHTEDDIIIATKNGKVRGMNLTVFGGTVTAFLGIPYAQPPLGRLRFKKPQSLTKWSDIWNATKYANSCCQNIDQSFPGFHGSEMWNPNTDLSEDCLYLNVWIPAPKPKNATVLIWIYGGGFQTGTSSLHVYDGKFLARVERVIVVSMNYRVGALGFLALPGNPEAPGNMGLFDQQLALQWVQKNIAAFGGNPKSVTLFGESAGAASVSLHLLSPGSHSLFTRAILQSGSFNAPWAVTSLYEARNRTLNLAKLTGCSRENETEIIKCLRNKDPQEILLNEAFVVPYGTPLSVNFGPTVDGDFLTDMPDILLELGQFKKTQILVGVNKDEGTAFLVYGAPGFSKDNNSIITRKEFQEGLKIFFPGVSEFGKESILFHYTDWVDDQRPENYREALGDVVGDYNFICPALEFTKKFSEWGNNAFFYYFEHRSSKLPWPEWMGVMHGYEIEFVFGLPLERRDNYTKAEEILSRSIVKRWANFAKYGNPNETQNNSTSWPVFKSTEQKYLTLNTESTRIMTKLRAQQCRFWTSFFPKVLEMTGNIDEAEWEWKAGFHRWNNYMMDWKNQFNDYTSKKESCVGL

In the case of `Cc1cc(=O)oc2cc(OCCCN(C)Cc3cccc(OC(=O)NCCCCCc4ccccc4)c3)ccc12`, the IC50 (in general, the concentration needed to halve the response being measured) was found to be 0.135 µM in [1], 0.0805 µM at Acetylcholinesterase [2], 0.459 µM in data set [4] and 0.00275 µM against Cholinesterase [6]. The inhibition result on Cholinesterase [3] and at Acetylcholinesterase [5] was “tde” in each case.
On to `CCCCCCCNC(=O)Oc1ccc(-n2cc(COc3ccc4ccc(=O)oc4c3)nn2)cc1`, for which the IC50 was found to be 0.0213 µM in [1], 158 µM on Acetylcholinesterase [2], 0.167 µM in data set [4] and 122 µM against Cholinesterase [7].
Regarding `CN(CCCOc1ccc2c3c(c(=O)oc2c1)CCCC3)Cc1cccc(OC(=O)NCCCCCc2ccccc2)c1`, the half-inhibitory concentration (IC50) in data set [1] amounted to 1.39 µM; at Acetylcholinesterase [2], 0.0899 µM; in data set [4], 3.48 µM; on Cholinesterase [6], 0.00144 µM. Also, the inhibition entry on Cholinesterase [3] and on Acetylcholinesterase [5] was “tde” in each case.
Take `CCCCCCCNC(=O)Oc1ccc(Cn2cc(COc3ccc4ccc(=O)oc4c3)nn2)cc1`: the half-maximal inhibitory concentration (IC50) in data set [1] turned out to be 0.055 µM; on Acetylcholinesterase [2], 0.214 µM; in data set [4] it was 0.354 µM; against Cholinesterase [7], 0.0159 µM.
Consider `CCCCCCCNC(=O)Oc1cccc(CN(C)CCCOc2ccc3c4c(c(=O)oc3c2)CCCC4)c1`, for which the half-inhibitory concentration (IC50) in data set [1] stood at 0.306 µM; at Acetylcholinesterase [2], 0.0216 µM; in data set [4], 2.49 µM; at Cholinesterase [7], 0.00027 µM. The inhibition entry at Cholinesterase [3] and at Acetylcholinesterase [5] was “tde” each time.
`O=C(NCCCCCc1ccccc1)Oc1ccc(-n2cc(COc3ccc4ccc(=O)oc4c3)nn2)cc1`: the half-inhibitory concentration (IC50) in data set [1] was 0.0433 µM; on Acetylcholinesterase [2], 47.9 µM; in [4] it was 0.236 µM; against Cholinesterase [6] it was 1.23 µM.
As to `NC(=O)c1cccc(-c2cccc(OC(=O)NC3CCCCC3)c2)c1` [URB-597], the Activity entry in the data set with SH-SY5Y is reported as “Non-toxic”.
Turning to `CCCCCCCNC(=O)Oc1cccc(Cn2cc(COc3ccc4ccc(=O)oc4c3)nn2)c1`, the IC50 in [1] turned out to be 0.0326 µM; on Acetylcholinesterase [2] it was 1.04 µM; in [4] it was 0.109 µM; at Cholinesterase [7] it was 0.0782 µM.
Regarding `CCCCCCCNC(=O)Oc1cccc(CN(C)CCCOc2ccc3c(=O)c4cccnc4oc3c2)c1`, the IC50 was found to be 0.202 µM in data set [1], 0.013 µM on Acetylcholinesterase [2], 3.13 µM in data set [4] and 0.00069 µM on Cholinesterase [7]. The inhibition result at Cholinesterase [3] and at Acetylcholinesterase [5] was “tde” throughout.
For `CNC(=O)Oc1ccc2c(c1)[C@]1(C)CCN(C)[C@@H]1N2C`, the T1/2 in the data set with Homo sapiens [8] turned out to be 0.5 h.
Regarding `CN(CCCOc1ccc2ccc(=O)oc2c1)Cc1cccc(OC(=O)NCCCCCCc2ccccc2)c1`, the IC50 was found to be 0.53 µM in data set [1], 0.109 µM at Acetylcholinesterase [2], 1.79 µM in data set [4] and 0.00285 µM at Cholinesterase [6]. Further, the inhibition result on Cholinesterase [3] and at Acetylcholinesterase [5] was “tde” throughout.
Turning to `O=C(NCCCCCc1ccccc1)Oc1cccc(-n2cc(COc3ccc4ccc(=O)oc4c3)nn2)c1`, the half-inhibitory concentration (IC50) in data set [1] was 0.0447 µM; at Acetylcholinesterase [2], 1.17 µM; in data set [4] it was 0.209 µM; against Cholinesterase [6] it was 0.0152 µM.
For the molecule `CCCCCCCNC(=O)Oc1cccc(CN(C)CCCCCOc2ccc3ccc(=O)oc3c2)c1`, the IC50 came out at 0.242 µM in [1], 0.0113 µM at Acetylcholinesterase [2], 1.29 µM in data set [4] and 0.00079 µM at Cholinesterase [7]. The inhibition result on Cholinesterase [3] and on Acetylcholinesterase [5] was “tde” throughout.
With `COc1ccc(-c2cc3cc(OCCCN(C)Cc4cccc(OC(=O)NCCCCCc5ccccc5)c4)ccc3oc2=O)cc1`, the half-inhibitory concentration (IC50) in data set [1] is 0.211 µM; at Acetylcholinesterase [2], 0.179 µM; in data set [4] it was 2.83 µM; at Cholinesterase [6], 0.00115 µM. The inhibition result at Cholinesterase [3] and on Acetylcholinesterase [5] was “tde” in each case.
On to `CCCCCCCNC(=O)Oc1ccc2c(c1)[C@]1(C)CCN(C)[C@@H]1N2C`, for which the T1/2 in the data set on Homo sapiens [9] worked out at 10 h.
Consider `CCCCCCCNC(=O)Oc1cccc(-n2cc(COc3ccc4ccc(=O)oc4c3)nn2)c1`, for which the half-inhibitory concentration (IC50) in data set [1] stood at 0.0157 µM; on Acetylcholinesterase [2] it was 0.702 µM; in data set [4] it was 0.0619 µM; at Cholinesterase [7], 0.0712 µM. The Activity entry in the data set on SH-SY5Y is given as “Non-toxic”.
In the case of `COc1ccc(-c2cc3ccc(OCCCN(C)Cc4cccc(OC(=O)NCCCCCc5ccccc5)c4)cc3oc2=O)cc1`, the half-maximal inhibitory concentration (IC50) in data set [1] worked out at 0.322 µM; at Acetylcholinesterase [2], 0.312 µM; in data set [4], 2.33 µM; at Cholinesterase [6], 0.0013 µM. Also, the inhibition result at Cholinesterase [3] and at Acetylcholinesterase [5] was “tde” throughout.
Turning to `CN(CCCCCOc1ccc2ccc(=O)oc2c1)Cc1cccc(OC(=O)NCCCCCc2ccccc2)c1`, the 50% inhibitory concentration (IC50) in [1] was 0.12 µM; on Acetylcholinesterase [2], 0.0881 µM; in data set [4] it was 0.798 µM; against Cholinesterase [6], 0.00123 µM. Moreover, the inhibition result on Cholinesterase [3] and at Acetylcholinesterase [5] was “tde” in each case.
For `O=C(NCCCCCc1ccccc1)Oc1ccc(Cn2cc(COc3ccc4ccc(=O)oc4c3)nn2)cc1`, the IC50 in [1] was 0.0285 µM; on Acetylcholinesterase [2], 0.255 µM; in [4], 0.113 µM; against Cholinesterase [6] it was 0.00117 µM.
For `CCCCCCCNC(=O)Oc1cccc(CN(C)CCCCCOc2ccc3c(c2)Oc2ncccc2C3)c1`, the 50% inhibitory concentration (IC50) in data set [1] came to 0.178 µM; at Acetylcholinesterase [2], 0.00692 µM; in [4] it was 2.18 µM; on Cholinesterase [7], 0.00053 µM. For the same molecule, the inhibition result at Cholinesterase [3] and at Acetylcholinesterase [5] was “tde” throughout.
As for `CN(CCCOc1ccc2cc(-c3ccc(Cl)cc3)c(=O)oc2c1)Cc1cccc(OC(=O)NCCCCCc2ccccc2)c1`, the half-inhibitory concentration (IC50) is 0.265 µM in [1], 0.9 µM on Acetylcholinesterase [2], 1.47 µM in [4] and 0.00351 µM against Cholinesterase [6]. For the same molecule, the inhibition entry at Cholinesterase [3] and on Acetylcholinesterase [5] was “tde” each time.
For `O=C(NCCCCCc1ccccc1)Oc1cccc(Cn2cc(COc3ccc4ccc(=O)oc4c3)nn2)c1`, the half-maximal inhibitory concentration (IC50) in [1] is 0.0279 µM; at Acetylcholinesterase [2], 0.922 µM; in [4] it was 0.157 µM; against Cholinesterase [6], 0.0427 µM.
As to `CN(CCCOc1ccc2c(c1)oc(=O)c1ccccc12)Cc1cccc(OC(=O)NCCCCCc2ccccc2)c1`, the concentration for half-maximal inhibition (IC50) is 0.312 µM in data set [1], 0.39 µM on Acetylcholinesterase [2], 1.83 µM in data set [4] and 0.00119 µM on Cholinesterase [6]. Also, the inhibition result on Cholinesterase [3] and at Acetylcholinesterase [5] was “tde” in each case.
For the molecule `CN(CCCOc1ccc2cc(-c3ccccc3)c(=O)oc2c1)Cc1cccc(OC(=O)NCCCCCc2ccccc2)c1`, the IC50 was 0.25 µM in data set [1], 0.125 µM on Acetylcholinesterase [2], 1.85 µM in data set [4] and 0.00206 µM on Cholinesterase [6]. In addition, the inhibition entry on Cholinesterase [3] and on Acetylcholinesterase [5] was “tde” in each case.
